ChEMBL document CHEMBL2021809, “Synthesis, biological evaluation and molecular modeling study of pyrazole and pyrazoline derivatives as selective COX-2 inhibitors and anti-inflammatory agents. Part 2” (Bioorg Med Chem, 2012)

Experiments:
[1] = biological target: T1, Prostaglandin G/H synthase 1 (Ovis aries, UniProt P05979); assay: Inhibition of ovine COX1 by enzyme immuno assay
T1 sequence (P05979 whole entry): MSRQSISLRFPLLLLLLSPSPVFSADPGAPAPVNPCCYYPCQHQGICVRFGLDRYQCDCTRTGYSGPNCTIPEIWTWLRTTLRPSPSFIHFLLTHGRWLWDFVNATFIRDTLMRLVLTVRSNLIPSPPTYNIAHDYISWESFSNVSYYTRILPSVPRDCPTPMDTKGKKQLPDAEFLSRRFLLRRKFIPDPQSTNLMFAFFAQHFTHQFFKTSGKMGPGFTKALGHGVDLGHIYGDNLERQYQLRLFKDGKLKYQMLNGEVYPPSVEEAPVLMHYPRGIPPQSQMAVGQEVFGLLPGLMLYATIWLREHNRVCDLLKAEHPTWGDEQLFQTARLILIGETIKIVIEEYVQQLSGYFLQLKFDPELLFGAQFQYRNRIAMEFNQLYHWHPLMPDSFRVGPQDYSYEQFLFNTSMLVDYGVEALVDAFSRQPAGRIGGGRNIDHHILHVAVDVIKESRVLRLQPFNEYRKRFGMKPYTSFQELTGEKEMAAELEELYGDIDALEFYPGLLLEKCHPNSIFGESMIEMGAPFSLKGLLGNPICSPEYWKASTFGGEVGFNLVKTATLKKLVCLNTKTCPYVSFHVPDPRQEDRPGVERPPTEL

[2] = test system: Rattus norvegicus; assay: Antiinflammatory activity in rat assessed as inhibition of carrageenan-induced foot paw edema at 100 mg/kg, ip measured after 2 hrs; type: functional; settings: route intraperitoneal
Procedure, shortened: (§1)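 Edema was induced in the rat paw with carrageenan. The read-out was percent reduction of edema at 2 h for each single dose. Test doses were 100 and 200 mg/kg. The reference agent was given at 50 and 100 mg/kg ip.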

[3] = test system: Rattus norvegicus; assay: Antiinflammatory activity in rat assessed as inhibition of carrageenan-induced foot paw edema at 200 mg/kg, ip measured after 2 hrs; type: functional; settings: route intraperitoneal; procedure, shortened: as §1
[4] = test system: Rattus norvegicus; assay: Antiinflammatory activity in ip dosed rat assessed as inhibition of carrageenan-induced foot paw edema measured after 2 hrs; type: functional
[5] = test system: Rattus norvegicus; assay: Antiinflammatory activity in rat assessed as inhibition of carrageenan-induced foot paw edema at 50 mg/kg, ip measured after 2 hrs; type: functional; settings: route intraperitoneal; procedure, shortened: as §1

For N#CC(C#N)=Cc1c(C(F)(F)F)nn(-c2ccccc2)c1-c1ccc(Cl)cc1, the IC50 [1] was > 50 µM.

In the case of O=C(/C(=C/c1ccc(O)cc1)C(=O)C(F)(F)F)c1ccc(Cl)cc1, the IC50 [1] is reported as > 50 µM, the inhibition in vivo at 100 mg/kg [2] is reported as 39.2% and the inhibition in vivo at 200 mg/kg [3] is reported as 78.9%. It also gave an ED50 [4] of 366 µmol/kg.

For FC(F)(F)c1nn(-c2ccccc2)c(-c2ccc(Cl)cc2)c1/C=N/c1ccccc1Cl, the IC50 [1] was > 50 µM.

With Cc1ccc(C2=NNC3(C2)C(=O)Nc2ccc(F)cc23)cc1 (centres undefined) the IC50 [1] was > 50 µM.

In the case of FC(F)(F)C1=NN=C(c2ccc(Cl)cc2)/C1=C\c1ccco1, the IC50 [1] is reported as > 50 µM.

In the case of COc1ccc(/C=C2\C(c3ccc(Cl)cc3)=NN=C2C(F)(F)F)cc1OC, the IC50 [1] is reported as > 50 µM, the inhibition in vivo at 100 mg/kg [2] is reported as 42% and the inhibition in vivo at 200 mg/kg [3] is reported as 88.7%. The ED50 [4] was 298 µmol/kg.

In the case of COc1ccc(/C=C2\C(c3ccc(Cl)cc3)=NN=C2C(F)(F)F)cc1, the IC50 [1] is reported as > 50 µM, the inhibition in vivo at 100 mg/kg [2] is reported as 33.4% and the inhibition in vivo at 200 mg/kg [3] is reported as 69.1%. The ED50 [4] was 405 µmol/kg.

For COc1ccc(/C=C(/C(=O)c2ccc(Cl)cc2)C(=O)C(F)(F)F)cc1OC, the IC50 [1] was > 50 µM, the inhibition in vivo at 100 mg/kg [2] was 38.7% and the inhibition in vivo at 200 mg/kg [3] was 80.2%. It also gave an ED50 [4] of 321 µmol/kg.

In the case of O=C(/C(=C/c1cccc([N+](=O)[O-])c1)C(=O)C(F)(F)F)c1ccc(Cl)cc1, the IC50 [1] is reported as > 50 µM, the inhibition in vivo at 100 mg/kg [2] is reported as 37.9% and the inhibition in vivo at 200 mg/kg [3] is reported as 80%. It also gave an ED50 [4] of 343 µmol/kg.

For O=C(/C(=C/c1ccccc1O)C(=O)C(F)(F)F)c1ccc(Cl)cc1, the IC50 [1] was > 50 µM.

With O=C1Nc2ccc(F)cc2C12CC(c1ccc(Br)cc1)=NN2 (centres undefined) the IC50 [1] was > 50 µM.

For FC(F)(F)c1nn(-c2ccccc2)c(-c2ccc(Cl)cc2)c1/C=N/c1ccc(Br)cc1, the IC50 [1] was > 50 µM, the inhibition in vivo at 100 mg/kg [2] was 25.2% and the inhibition in vivo at 200 mg/kg [3] was 61.1%. The ED50 [4] was 335 µmol/kg.

For O=C(/C(=C/c1ccco1)C(=O)C(F)(F)F)c1ccc(Cl)cc1, the IC50 [1] was > 50 µM.

Work on O=C(O)Cc1ccccc1Nc1c(Cl)cccc1Cl [DICLOFENAC SODIUM] yielded an inhibition in vivo at 100 mg/kg [2] of 87.3%, an inhibition in vivo at 50 mg/kg [5] of 48.7% and an ED50 [4] of 198 µmol/kg.

In the case of Oc1ccc(/C=C2\C(c3ccc(Cl)cc3)=NN=C2C(F)(F)F)cc1, the IC50 [1] is reported as > 50 µM, the inhibition in vivo at 100 mg/kg [2] is reported as 35.3% and the inhibition in vivo at 200 mg/kg [3] is reported as 81.4%. It also gave an ED50 [4] of 370 µmol/kg.

Compound Cc1ccc(-c2cc(C(F)(F)F)nn2-c2ccc(S(N)(=O)=O)cc2)cc1 [CELECOXIB] has an inhibition in vivo at 100 mg/kg [2] of 83%, an inhibition in vivo at 50 mg/kg [5] of 57% and an ED50 [4] of 185 µmol/kg.

O=[N+]([O-])c1ccc(/N=C/c2c(C(F)(F)F)nn(-c3ccccc3)c2-c2ccc(Cl)cc2)cc1 was tested, and the IC50 [1] was > 50 µM, the inhibition in vivo at 100 mg/kg [2] was 43.7% and the inhibition in vivo at 200 mg/kg [3] was 86.7%. The ED50 [4] was 243 µmol/kg.

In the case of FC(F)(F)c1[nH]nc(-c2ccc(Cl)cc2)c1Cc1ccccc1, the IC50 [1] is reported as > 50 µM.

For O=[N+]([O-])c1cccc(/C=C2\C(c3ccc(Cl)cc3)=NN=C2C(F)(F)F)c1, the IC50 [1] was > 50 µM, the inhibition in vivo at 100 mg/kg [2] was 37.6% and the inhibition in vivo at 200 mg/kg [3] was 84.5%. For the same compound, the ED50 [4] was 318 µmol/kg.

With Oc1ccccc1/C=C1\C(c2ccc(Cl)cc2)=NN=C1C(F)(F)F the IC50 [1] was > 50 µM.

In the case of COc1ccc(/C=C(/C(=O)c2ccc(Cl)cc2)C(=O)C(F)(F)F)cc1, the IC50 [1] is reported as > 50 µM, the inhibition in vivo at 100 mg/kg [2] is reported as 26.3% and the inhibition in vivo at 200 mg/kg [3] is reported as 52.4%. It also gave an ED50 [4] of 528 µmol/kg.

FC(F)(F)c1cc(/N=C/c2c(C(F)(F)F)nn(-c3ccccc3)c2-c2ccc(Cl)cc2)cc(C(F)(F)F)c1 was tested, and the IC50 [1] was > 50 µM, the inhibition in vivo at 100 mg/kg [2] was 52% and the inhibition in vivo at 200 mg/kg [3] was 89.3%. It also gave an ED50 [4] of 170 µmol/kg.
